Test results taken from ChEMBL document CHEMBL6134796, “Development and Evaluation of Indole-Based Phospholipase D Inhibitors for Lung Cancer Immunotherapy” (J Med Chem, 2025).
Calls of active or inactive are those of the source. The calls are words filed in the database; no cut-off is given here.

What was measured:
A549 [1] = experiment: Enhancement of macrophage induced phagocytosis in CFSE labelled human A549 cells assessed as increase on CD11b+CFSE macrophage […] at 5 to 20 uM incubated for 48 hrs by flow cytometric analysis; format: functional, cell-based; details: dose 5-20 µM
Outline: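 A549 cells treated 48 h in RPMI/10% FBS, then labeled with 1 μM CFSE. Co-cultured 1:1 (5 × 10^5 each) with PMA-differentiated THP-1 macrophages in serum-free RPMI for 2 h. After Fc block, stained with PerCP-Cy5.5 anti-CD11b for 20 min at 4 °C. CD11b+CFSE+ fraction measured by flow cytometry.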

[2] = test system: Lewis lung carcinoma cell line; experiment: Antitumor activity against mouse Lewis lung carcinoma cell line allografted in […] male C57BL/6 mouse model assessed as reduction in cell proliferation at 10 mg/kg, po measured every other day for 3 weeks; format: functional, organism-based
[3] = target: T1, Phospholipase D1 (Homo sapiens) (UniProt Q13393); experiment: Inhibition of wild type PLD1 (unknown origin) overexpressed in human A549 cells; format: cell-based
T1 sequence (whole entry): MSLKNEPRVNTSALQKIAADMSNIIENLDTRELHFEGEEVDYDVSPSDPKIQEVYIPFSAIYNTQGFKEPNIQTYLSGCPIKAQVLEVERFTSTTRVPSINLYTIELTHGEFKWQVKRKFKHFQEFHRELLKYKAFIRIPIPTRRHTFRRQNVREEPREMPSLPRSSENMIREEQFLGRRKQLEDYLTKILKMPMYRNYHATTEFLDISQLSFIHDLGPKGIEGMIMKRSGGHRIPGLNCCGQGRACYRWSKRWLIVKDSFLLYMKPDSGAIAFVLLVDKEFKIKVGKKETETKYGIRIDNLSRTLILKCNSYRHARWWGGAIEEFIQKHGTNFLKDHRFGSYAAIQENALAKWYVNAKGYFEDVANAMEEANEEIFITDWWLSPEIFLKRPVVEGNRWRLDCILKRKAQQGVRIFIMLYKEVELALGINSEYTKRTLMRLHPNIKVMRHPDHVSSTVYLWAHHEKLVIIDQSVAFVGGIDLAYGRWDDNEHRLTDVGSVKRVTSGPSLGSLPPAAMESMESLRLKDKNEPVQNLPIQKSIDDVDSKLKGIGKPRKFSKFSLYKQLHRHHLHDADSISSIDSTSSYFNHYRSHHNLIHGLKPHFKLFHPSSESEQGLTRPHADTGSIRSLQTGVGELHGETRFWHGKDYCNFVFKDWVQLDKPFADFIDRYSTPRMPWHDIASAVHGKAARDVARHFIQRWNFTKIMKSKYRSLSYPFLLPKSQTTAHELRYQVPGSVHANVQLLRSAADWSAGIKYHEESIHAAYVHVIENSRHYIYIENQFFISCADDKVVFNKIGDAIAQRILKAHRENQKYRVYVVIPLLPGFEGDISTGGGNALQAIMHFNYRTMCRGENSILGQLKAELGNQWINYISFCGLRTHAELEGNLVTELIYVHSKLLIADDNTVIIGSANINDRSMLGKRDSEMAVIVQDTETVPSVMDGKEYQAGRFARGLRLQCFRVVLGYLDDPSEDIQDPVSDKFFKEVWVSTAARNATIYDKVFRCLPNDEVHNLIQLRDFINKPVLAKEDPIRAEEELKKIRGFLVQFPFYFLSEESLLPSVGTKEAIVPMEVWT
Outline: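 A549 cells transfected with wild-type PLD1, labeled with [3H] myristic acid; PLD activity as [3H] phosphatidylbutanol formed by transphosphatidylation with 1-butanol, expressed as percent of total lipid cpm in PtdBut; alternatively, cells treated 1 h and read by Amplex Red kit (ex 540/em 590 nm); at least three independent experiments.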

[4] = target: T1, Phospholipase D1 (Homo sapiens); experiment: Inhibition of PLD1 (unknown origin) overexpressed in human A549 cells; format: cell-based
Outline: (§1)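 A549 cells transfected with wild-type PLD1, PLD1 mutants (L425A, F614A, F789A) or PLD2, then compound-treated. PLD activity measured as [3H]phosphatidylbutanol formed in the presence of 1-butanol after [3H]myristic acid labeling, expressed as % of total lipid cpm. At least three independent experiments.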

[5] = target: Tubulin beta (Homo sapiens) (UniProt P68371+Q9H4B7+Q13509+P04350+Q3ZCM7+P07437+Q13885+Q9BVA1+Q9BUF5+A6NNZ2); experiment: Binding affinity to beta-tubulin in human A549 cells assessed as protection against pronase E-mediated proteolysis at 2 to 20 uM incubated for 1 hr by DARTS assay; format: cell-based; details: dose 2-20 µM
Outline: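 A549 lysates made in buffer with protease and phosphatase inhibitors. Lysates were incubated with compound for 1 h at room temperature, then digested with Pronase for 10 min at RT. Digestion was quenched in SDS loading buffer by boiling 5 min. PLD1 and β-tubulin were detected by immunoblot.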

[6] = test system: Lewis lung carcinoma cell line; experiment: Antitumor activity against mouse Lewis lung carcinoma cell line allografted in […] male C57BL/6 mouse model assessed as suppression of tumor formation at 10 mg/kg, po measured every other day for 3 weeks; format: functional, organism-based
A549 [7] = experiment: Inhibition of PLD1 F789A mutant (unknown origin) overexpressed in human A549 cells; format: cell-based; outline: as §1
A549 [8] = experiment: Cytotoxicity against human A549 cells assessed as increase in cell death rate by WST-1 assay; format: functional, cell-based; details: time 2-48 hrs
[9] = Metabolic stability in human liver microsomes assessed as parent compound remaining at 1 uM preincubated for 5 mins followed by NADPH regenerating system addition and measured after 30 mins by LC-MS/MS analysis; format: ADME, Microsome; details: time 35 min, read-out: Stability
Outline: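 Human liver microsomes 0.5 mg/mL in 0.1 M phosphate buffer pH 7.4, compound 1 μM, preincubated 5 min at 37 °C; NADPH regenerating system added, 30 min at 37 °C; quenched with acetonitrile containing chlorpropamide internal standard, centrifuged; parent remaining by LC-MS/MS, MRM mode, C18 column with formic acid/acetonitrile gradient.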

Activity [5]: inactive
remaining at 0.5 h, 1 µM [9]: 57.3%
Structure (SMILES): O=C(CCc1c[nH]c2ccccc12)Nc1cc(C(F)(F)F)cc(C(F)(F)F)c1
Activity (A549 [1]): Active
Activity [2]: Active
inhibition [3]: Active
inhibition [4]: Active
Activity [6]: Active
inhibition (A549 [7]): inactive
Activity (A549 [8]): Time-dependent-effect
